Reference: ChEMBL document CHEMBL1137886, “Pyridazine derivatives and related compounds. Part 13: Synthesis and antimicrobial activity of some pyridazino[3',4':3,4]pyrazolo[5,1-c]-1,2,4-triazines” (2004)

Key:
[1] = test system: Staphylococcus aureus; assay: In vitro antimicrobial activity against Staphylococcus aureus was evaluated by measuring the diameter of zone of inhibition; NS denotes no significant inhibition; type: functional, organism-based
Summary of the method: (§1)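 Disc diffusion on nutrient agar seeded with the bacterium: glass microfiber discs (0.6 cm) saturated with 0.2 mL of aqueous compound solutions at different concentrations; incubation at 37°C for 48 h; diameter of growth-inhibition zone read in millimetres.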

[2] = test system: Pseudomonas aeruginosa; assay: In vitro antimicrobial activity against Pseudomonas aeruginosa was evaluated by measuring the diameter of zone of inhibition; NS denotes no significant inhibition; type: functional, organism-based; summary of the method: as §1
[3] = test system: Candida albicans; assay: In vitro antifungal activity against Candida albicans was evaluated by measuring the diameter of zone of inhibition; NS denotes no significant inhibition; type: functional, organism-based
Summary of the method: (§2)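 Disc diffusion: glass microfiber discs (0.6 cm) saturated with 0.2 mL of aqueous compound solutions at various concentrations, placed on malt extract agar seeded with the yeast; plates incubated at 28°C for 96 h; inhibition zone diameter measured in mm.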

[4] = test system: Escherichia coli; assay: In vitro antimicrobial activity against Escherichia coli was evaluated by measuring the diameter of zone of inhibition; NS denotes no significant inhibition; type: functional, organism-based; summary of the method: as §1
[5] = test system: Staphylococcus aureus; assay: In vitro antimicrobial activity against Staphylococcus aureus was evaluated by measuring the diameter of zone of inhibition; type: functional; summary of the method: as §1
[6] = test system: Escherichia coli; assay: In vitro antimicrobial activity against Escherichia coli was evaluated by measuring the diameter of zone of inhibition; type: functional; summary of the method: as §1
[7] = test system: Candida albicans; assay: In vitro antifungal activity against Candida albicans was evaluated by measuring the diameter of zone of inhibition; type: functional; summary of the method: as §2
[8] = test system: Pseudomonas aeruginosa; assay: In vitro antimicrobial activity against Pseudomonas aeruginosa was evaluated by measuring the diameter of zone of inhibition; type: functional; summary of the method: as §1

SMILES | Inhibition [1] | Inhibition [2] | Inhibition [3] | Inhibition [4] | Inhibition [5] [mm] | Inhibition [6] [mm] | Inhibition [7] [mm] | Inhibition [8] [mm]
Cc1cnnc2c3c(-c4ccccc4)c(-c4ccccc4)nnc3nn12 | No inhibition | No inhibition | No inhibition | No inhibition | – | – | – | –
C/C(=N\NC(N)=O)c1nnc2c3c(-c4ccccc4)c(-c4ccccc4)nnc3nn2c1C | No inhibition | No inhibition | No inhibition | No inhibition | – | – | – | –
Cc1c(C(=O)N/N=C/c2cccs2)nnc2c3c(-c4ccccc4)c(-c4ccccc4)nnc3nn12 | – | – | – | – | 2 | 2 | – | –
Cc1c(/C(=N/Nc2ccccc2)c2ccccc2)nnc2c3c(-c4ccccc4)c(-c4ccccc4)nnc3nn12 | No inhibition | No inhibition | No inhibition | No inhibition | – | – | – | –
CCOC(=O)c1nnc2c3c(-c4ccccc4)c(-c4ccccc4)nnc3nn2c1-c1ccccc1 | No inhibition | No inhibition | No inhibition | No inhibition | – | – | – | –
Cc1c(C(=O)N/N=C/c2ccco2)nnc2c3c(-c4ccccc4)c(-c4ccccc4)nnc3nn12 | – | – | – | – | – | 2 | – | –
Cc1ccc(/C=N/NC(=O)c2nnc3c4c(-c5ccccc5)c(-c5ccccc5)nnc4nn3c2C)o1 | No inhibition | No inhibition | No inhibition | No inhibition | – | – | – | –
CC(=O)c1nnc2c3c(-c4ccccc4)c(-c4ccccc4)nnc3nn2c1C | – | – | – | – | 4 | – | 3 | –
Cc1c(C(=O)N/N=C/c2ccc([N+](=O)[O-])cc2)nnc2c3c(-c4ccccc4)c(-c4ccccc4)nnc3nn12 | – | – | – | – | – | 5 | – | –
NC(=O)NNC(=O)c1nnc2c3c(-c4ccccc4)c(-c4ccccc4)nnc3nn2c1-c1ccccc1 | No inhibition | No inhibition | No inhibition | No inhibition | – | – | – | –
CCOC(=O)c1nnc2c3c(-c4ccccc4)c(-c4ccccc4)nnc3nn2c1C | No inhibition | No inhibition | No inhibition | No inhibition | – | – | – | –
Cc1c(C(=O)N/N=C/c2cccn2C)nnc2c3c(-c4ccccc4)c(-c4ccccc4)nnc3nn12 | No inhibition | No inhibition | No inhibition | No inhibition | – | – | – | –
Cc1ccc(/C=N/NC(=O)c2nnc3c4c(-c5ccccc5)c(-c5ccccc5)nnc4nn3c2C)s1 | – | – | – | – | – | – | 2 | –
COc1ccc(/C=N/NC(=O)c2nnc3c4c(-c5ccccc5)c(-c5ccccc5)nnc4nn3c2C)cc1 | – | – | – | – | 3 | – | – | –
NNC(=O)c1nnc2c3c(-c4ccccc4)c(-c4ccccc4)nnc3nn2c1-c1ccccc1 | No inhibition | No inhibition | No inhibition | No inhibition | – | – | – | –
Cc1c(C(=O)N/N=C/c2ccc3ccccc3c2)nnc2c3c(-c4ccccc4)c(-c4ccccc4)nnc3nn12 | No inhibition | No inhibition | No inhibition | No inhibition | – | – | – | –
Cc1c(C(=O)N/N=C/c2ccc(Cl)cc2)nnc2c3c(-c4ccccc4)c(-c4ccccc4)nnc3nn12 | No inhibition | No inhibition | No inhibition | No inhibition | – | – | – | –
O=C(O)c1nnc2c3c(-c4ccccc4)c(-c4ccccc4)nnc3nn2c1-c1ccccc1 | No inhibition | No inhibition | No inhibition | No inhibition | – | – | – | –
Cc1c(C(=O)N/N=C/c2ccc[nH]2)nnc2c3c(-c4ccccc4)c(-c4ccccc4)nnc3nn12 | – | – | – | – | – | 2 | – | –
Cc1c(C(=O)NNC(N)=O)nnc2c3c(-c4ccccc4)c(-c4ccccc4)nnc3nn12 | No inhibition | No inhibition | No inhibition | No inhibition | – | – | – | –
Cc1c(/C(=N/NC(N)=O)c2ccccc2)nnc2c3c(-c4ccccc4)c(-c4ccccc4)nnc3nn12 | – | – | – | – | 4 | 3 | – | 2
O=C(NNc1ccccc1)c1nnc2c3c(-c4ccccc4)c(-c4ccccc4)nnc3nn2c1-c1ccccc1 | No inhibition | No inhibition | No inhibition | No inhibition | – | – | – | –
Cc1c(C(=O)O)nnc2c3c(-c4ccccc4)c(-c4ccccc4)nnc3nn12 | No inhibition | No inhibition | No inhibition | No inhibition | – | – | – | –
Cc1c(/C(=N/N)c2ccccc2)nnc2c3c(-c4ccccc4)c(-c4ccccc4)nnc3nn12 | No inhibition | No inhibition | No inhibition | No inhibition | – | – | – | –
Cc1c(C(=O)N/N=C/c2ccccc2)nnc2c3c(-c4ccccc4)c(-c4ccccc4)nnc3nn12 | No inhibition | No inhibition | No inhibition | No inhibition | – | – | – | –
c1ccc(-c2nnc3nn4c(-c5ccccc5)cnnc4c3c2-c2ccccc2)cc1 | No inhibition | No inhibition | No inhibition | No inhibition | – | – | – | –
Cc1c(C(=O)NNc2ccccc2)nnc2c3c(-c4ccccc4)c(-c4ccccc4)nnc3nn12 | No inhibition | No inhibition | No inhibition | No inhibition | – | – | – | –
